Bioassay records as filed in PubChem.
Only some compounds are listed: those with a hit (about 1.7% of all), similar ones and a draw of the others.
STEP inh – blocks human striatal-enriched tyrosine phosphatase; inhibition, % at 20 µM; 0.25% of 360,000 active; recombinant STEP, OMFP fluorogenic substrate, fluorescence; P54829;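 active = inhibition at 20 µM, scaled per plate between control wells, above about 37%, limit read from the data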
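Assay system: isolated STEP enzyme / Timing: 20 min at room temperature, dark / Doses: 20 µM, 1% DMSO / Technique: fluorescence intensity, excitation 480 nm, emission 540 nm / Reagent: fluorogenic phosphatase substrate OMFP at 25 µM final / Measure: percent inhibition scaled to no-enzyme and uninhibited-enzyme controls, plate-pattern corrected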
SUMO1 PPI mod – alters human SUMO1 binding to SIM partners; SUMO1 binding to a labelled peptide, TR-FRET, 1 h; inhibition, % at 20 µM; 0.33% of 360,000 active; AID 602429; in the data active = inhibition above about 37%
LMPTP block – LMPTP (human) inhibition; P24666; recombinant LMPTP-A, OMFP fluorogenic substrate, fluorescence intensity; inhibition, % at 20 µM; 0.22% of 360,000 active; AID 651560;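 active = compounds that cut the enzyme signal by at least half of the control window in the single-dose screen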
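Test system: LMPTP-A phosphatase enzyme; input: 0.625 nM LMPTP-A final; reagent: OMFP substrate, 400 µM final; compound dosing: 20 µM single dose, 3% DMSO; incubation: 50 min dark incubation at room temperature; measured by: endpoint fluorescence intensity from OMFP dephosphorylation; measure: % inhibition relative to no-enzyme and uninhibited control wells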
Scp-1 inhibitor – blocks human Scp-1 phosphatase activity; Q9GZU7; Recombinant Scp1, phosphopeptide, malachite green phosphate absorbance; inhibition, % at 20 µM; 0.88% of 340,000 active;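 active = inhibition above about 50% at 20 µM, limit read from the data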
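System: SCP-1 catalytic domain; Reagent: Phospho 17-mer peptide substrate; Doses: one concentration, 20 µM, with 1.0% DMSO; Incubation: 45 min room-temperature reaction, 5 min colour, 30 min stabiliser; Signal: Phosphate-binding colour reagent, absorbance read at 630 nm.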
DNMT1 inh – DNMT1 (human) enzyme inhibition. AID 588458. DNMT1 molecular beacon, Hinp1I cleavage, fluorescence. 0.83% of 360,000 active. inhibition (reported as % activation of signal), % at 10 µM; in the data active = inhibition above about 50%
Scp-1 conf – Scp-1 (human) inhibition, single-dose confirmed; shares compounds with Scp-1 inhibitor; inhibition, % at 20 µM; 61% of 2,500 active; recombinant SCP-1 catalytic domain, phosphate release, malachite green absorbance
MG interference – counter-screen for Scp-1 inhibitors: colorimetric interference. shares compounds with Scp-1 inhibitor. Colorimetric interference counterscreen, malachite green absorbance 630 nm. apparent inhibition (interference), % at 20 µM. 2,500 tested, under 10 active;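 also: compounds added after enzyme reaction finished so only phosphate colour detection is probed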
Scp-1 Tm shift – validation of human Scp-1 inhibitors by thermal shift binding. Recombinant SCP1, Sypro Orange thermal shift Tm. shares compounds with Scp-1 inhibitor. thermal shift relative to vanadate control, % at 40 µM. 25% of 1,500 active;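 active = substances whose mean melting-temperature shift, as a percentage of the reference inhibitor's shift, reaches about 5.3%, limit read from the data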
DNMT1 interf DR – counter-screen for DNMT1 inhibitors: spectral interference, dose response; shares compounds with DNMT1 inh; molecular beacon fluorescence; IC50, µM; 200 tested, under 10 active; AID 602382; call rule not given here
DNMT1 confirm – confirmation of human DNMT1 inhibitors; shares compounds with DNMT1 inh; DNMT1 molecular beacon HinP1I cleavage, fluorescence; inhibition, % at 10 µM; 8% of 2,300 active;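 active = average inhibition of at least 30% in the single-concentration confirmation test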
Beacon interf – shows spectral interference in the DNMT1 beacon assay | AID 602387 | shares compounds with DNMT1 inh | activation (fluorescence interference), % at 10 µM | 1% of 2,300 active | DNMT1 molecular beacon spectral interference counterscreen, fluorescence 485/520;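 active = activation of at least 30% at 10 µM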;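 also: DNMT1 catalytic domain with a HinP1I cleavage step and a FAM/dabcyl DNA beacon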
Hits are given with their value; . = inactive; / = not tested or not shown.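 The calls were made as follows, unless noted: active = inhibition of at least 30% at 20 µM; inactive = the rest.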

SMILES	STEP inh	SUMO1 PPI mod	LMPTP block	Scp-1 inhibitor	DNMT1 inh	Scp-1 conf	MG interference	Scp-1 Tm shift	DNMT1 confirm	Beacon interf	others
CCc1nc2oc3ccccc3c(=O)c2c(=O)n1Cc1ccccc1	.	.	.	.	.	/	/	/	/	/
Cc1cc(C)c(C)c(S(=O)(=O)N[C@@H](C)C(=O)OCc2cc(=O)n3cc(Br)ccc3n2)c1C	.	.	.	69	71	65	.	5.7	.	.
CCCN(CC(=O)Nc1ccccc1C)C(=O)c1cccc(-n2cnnn2)c1	.	.	.	.	.	/	/	/	/	/
CC[N+]1(C)CCC(O)(/C=C/c2ccccc2)C(C(=O)/C=C/c2ccccc2)C1 (stereo not drawn)	.	.	.	.	.	/	/	/	/	/
O=C1Nc2ccccc2/C1=N\N=C\C1=C(N2CCOCC2)C(=C\c2ccccc2)/CC1	.	.	.	/	.	/	/	/	/	/
COc1ccccc1CNC(=O)CN(C)S(=O)(=O)c1ccc2c(c1)n(C)c(=O)c(=O)n2C	.	.	.	.	.	.	.	/	/	/
CC(=O)c1sc(NC(=O)C2CCN(C(=O)c3ccc(F)cc3)CC2)nc1-c1ccccc1	.	.	.	.	.	/	/	/	/	/
COC(=O)/C=c1/sc2nc3ccccc3n2c1=O	.	.	.	.	.	/	/	/	/	/
O=C(CCS(=O)(=O)c1ccc(Br)cc1)Nc1cc(F)ccc1F	.	.	.	73	62	58	.	.	.	.
O=C(/C=C/c1ccco1)NCC1OCCc2ccccc21 (stereo not drawn)	.	.	.	91.1	56.2	62.3	.	.	.	.
CCCCN(C(=O)Cn1ncc(Cl)c(Cl)c1=O)c1c(N)n(CC(C)C)c(=O)[nH]c1=O	.	.	.	81.7	61.5	76.1	.	6.2	.	.
O=c1oc(-c2ccccc2)nc2sc3c(c12)CCC3	.	.	.	58.9	95.8	34.5	.	.	.	.
CCOC(=O)c1[nH]c(C)c(C(=O)OCC(=O)N2CCc3ccccc32)c1C	.	.	.	.	.	/	/	/	/	/
O=C(COC(=O)c1c2c(nc3ccccc13)/C(=C\c1ccco1)CC2)NC1CCCC1	.	41.8	65.2	90.7	97.3	61.0	.	15.1	.	.
CCN(CC)C(=O)C(C)OC(=O)COc1ccc(Cl)cc1C (stereo not drawn)	.	.	.	.	.	/	/	/	/	/
O=C(CCS(=O)(=O)c1ccc(Br)cc1)NC1CCCC1	.	.	.	75	56	62	.	.	.	.
O=C(/C=C/c1ccc(Cl)cc1Cl)N1CCN(c2ccc([N+](=O)[O-])c(N3CCOCC3)c2)CC1	.	.	.	.	.	/	/	/	/	/
Cc1ccc(-c2nc3s/c(=C\c4ccco4)c(=O)n3n2)cc1	.	.	.	66.6	79.3	49.5	.	.	.	.
Cc1ccnc(NS(=O)(=O)c2ccc(NC(=O)Cc3cccs3)cc2)n1	.	.	.	59.9	89.5	73.3	.	6.8	.	.	DNMT1 interf DR=.
COc1ccc(N2Cc3cccc(C(=O)N4CCN(C(=O)c5ccco5)CC4)c3C2=O)cc1	.	.	.	92.3	80.3	60.2	.	.	.	.	DNMT1 interf DR=.
O=C(CCN1CCc2ccccc2C1)Nc1ccccc1F	.	.	.	.	.	/	/	/	/	/
Cc1nnn(-c2nonc2N)c1C(=O)N/N=C/c1ccccc1O	.	.	.	51.0	78.9	63.5	.	.	.	.
O=C(CN1C(=O)NC2(CCCC2)C1=O)OCc1cc(=O)n2cc(Br)ccc2n1	.	.	.	55	58	33	.	.	.	.
